Laboratory results reported in ChEMBL document CHEMBL1124895, “Synthesis and biological evaluation of some cyclic phosphoramidate nucleoside derivatives” (1990).
Values after ≈ are worked out from the molar mass of the structure shown.

Experiments:
Type in all cases: functional
[1] = Antiviral Activity against vesicular stomatitis virus in rabbit kidney cell; details: Oryctolagus cuniculus
Raji = assay: Inhibitory activity against Raji cell line; details: Homo sapiens, read-out: ID50 (the source's name)
Summary of the method: (§1)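 Tumour cells, (5-7.5) × 10^4 per well in growth medium, exposed to varying compound concentrations and allowed to proliferate 48 or 72 h at 37 °C in humidified CO2 atmosphere; cell counts by Coulter counter; value is 50% inhibitory dose. FM3A TK- and TK-/HSV-2 TK+ lines derived from FM3A/0 and grown in the same medium.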

L1210 = assay: Inhibitory activity against L1210 cell line; details: Mus musculus, read-out: ID50 (the source's name); summary of the method: as §1
[2] = Antiviral Activity against herpes simplex virus-1 (McIntyre) in rabbit kidney cell; details: Oryctolagus cuniculus
[3] = Antiviral Activity against herpes simplex virus-2 (196) in rabbit kidney cell; details: Oryctolagus cuniculus
[4] = Antiviral Activity against herpes simplex virus-2 (G) in rabbit kidney cell; details: Oryctolagus cuniculus
[5] = Antiviral Activity against herpes simplex virus-2 (Lyons) in rabbit kidney cell; details: Oryctolagus cuniculus
[6] = Antiviral Activity against vaccinia virus in rabbit kidney cell; details: Oryctolagus cuniculus
[7] = Antiviral Activity against herpes simplex virus-1 (F) in rabbit kidney cell; details: Oryctolagus cuniculus
FM3A [8] = assay: Inhibitory activity against FM3A TK- cell line; details: Mus musculus, read-out: ID50 (the source's name); summary of the method: as §1
[9] = Antiviral Activity against herpes simplex virus-1 TK- VMW 1837 in rabbit kidney cell; details: Oryctolagus cuniculus
MOLT-4F = assay: Inhibitory activity against Molt/4F cell line; details: Homo sapiens, read-out: ID50 (the source's name); summary of the method: as §1
[10] = Antiviral Activity against herpes simplex virus-1 (KOS) in rabbit kidney cell; details: Oryctolagus cuniculus
FM3A [11] = assay: Inhibitory activity against FM3A/0 cell line; details: Mus musculus, read-out: ID50 (the source's name); summary of the method: as §1
[12] = Antiviral Activity against herpes simplex virus-1 TK- B2006 in rabbit kidney cell; details: Oryctolagus cuniculus
FM3A [13] = assay: Inhibitory activity against FM3A TK-/HSV-2 TK+ cell line; details: Mus musculus, […] TK-/HSV-2 TK+; read-out: ID50 (the source's name); summary of the method: as §1
Mus musculus [14] = assay: Tested for the appearance of skin lesions or paralysis of the legs after 39 days when administered intraperitoneally at 100 mg/kg per day; details: route intraperitoneal
Summary of the method: (§2)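 Athymic nu/nu mice, 25-30 days old, 15-20 g, inoculated intracutaneously in lumbosacral area with TK- HSV-1 VMW 1837, 10^5 CCID50 in 50 μL; intraperitoneal dosing 100 mg/kg per day, twice daily for 5 days from infection, in carboxymethylcellulose or water. Mean day of lesions/hind-leg paralysis and mean survival recorded over 39 days; survivors counted as 39-day.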

Mus musculus [15] = assay: Compound was evaluated in nu/nu mice infected with TK- HSV-1 (VMW-1837) to increase the mean survival time when applied topically at 10% after 52 days
Summary of the method: (§3)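 Athymic nu/nu mice, 25-30 days old, 15-20 g, inoculated intracutaneously in lumbosacral area with TK- HSV-1 VMW 1837, 10^5 CCID50 in 50 μL; topical 10% (v/v in DMSO) applied four times daily for 5 days from infection; DMSO placebo. Mean day of lesions/hind-leg paralysis and survival followed 52 days; survivors counted as 52-day.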

Mus musculus [16] = assay: Tested for the appearance of skin lesions or paralysis of the legs after 52 days when applied topically at 10% after 52 days; summary of the method: as §3
Mus musculus [17] = assay: Compound was evaluated in nu/nu mice infected with TK- HSV-1 (VMW-1837) to increase the mean survival time when administered intraperitoneally at 100 mg/kg per day after 39 days; details: route intraperitoneal; summary of the method: as §2

| Compound | MIC [1] [µg/mL] | IC50 (Raji) [µg/mL] | IC50 (L1210) [µg/mL] | MIC [2] [µg/mL] | MIC [3] [µg/mL] | MIC [4] [µg/mL] | MIC [5] [µg/mL] | MIC [6] [µg/mL] | MIC [7] [µg/mL] | IC50 (FM3A [8]) [µg/mL] | MIC [9] [µg/mL] | IC50 (MOLT-4F) [µg/mL] | MIC [10] [µg/mL] | IC50 (FM3A [11]) [µg/mL] | MIC [12] [µg/mL] | IC50 (FM3A [13]) [µg/mL] | Activity (Mus musculus [14]) | Mean survival time (Mus musculus [15]) [days] | Activity (Mus musculus [16]) | Mean survival time (Mus musculus [17]) [days] |
| --- | --- | --- | --- | --- | --- | --- | --- | --- | --- | --- | --- | --- | --- | --- | --- | --- | --- | --- | --- | --- |
| COC(CC1CN(C)P(=O)(OC[C@H]2O[C@@H](n3cc(/C=C/Br)c(=O)[nH]c3=O)C[C@@H]2O)O1)Sc1ccccc1 (stereo partly specified) | > 400 | > 100 | > 100 | 0.4 (≈ 0.647 µM) | > 400 | > 400 | > 400 | ≥ 400 | 0.1 (≈ 0.162 µM) | 12.4 (≈ 20.1 µM) | > 400 | > 100 | 0.1 (≈ 0.162 µM) | 82 (≈ 133 µM) | > 400 | 0.003 (≈ 0.00485 µM) | – | – | – | – |
| Nc1nc2c(ncn2COCCO)c(=O)[nH]1 [ACYCLOVIR] | > 400 | > 100 | 41 (≈ 182 µM) | 0.2 (≈ 0.888 µM) | 0.07 (≈ 0.311 µM) | 0.02 (≈ 0.0888 µM) | 0.1 (≈ 0.444 µM) | 150 (≈ 666 µM) | 0.1 (≈ 0.444 µM) | 0.62 (≈ 2.75 µM) | 10 (≈ 44.4 µM) | > 100 | 0.2 (≈ 0.888 µM) | 17 (≈ 75.5 µM) | 20 (≈ 88.8 µM) | 0.0009 (≈ 0.004 µM) | 17.2 | 46.2 | 40.8 | 30.4 |
| CN1CC(CC2SCCCS2)OP1(=O)OC[C@H]1O[C@@H](n2cc(/C=C/Br)c(=O)[nH]c2=O)C[C@@H]1O (stereo partly specified) | > 200 | > 100 | > 100 | > 200 | > 200 | 150 (≈ 257 µM) | > 200 | 200 (≈ 342 µM) | 150 (≈ 257 µM) | 32 (≈ 54.8 µM) | 300 (≈ 513 µM) | > 100 | 200 (≈ 342 µM) | 48 (≈ 82.1 µM) | 150 (≈ 257 µM) | 0.018 (≈ 0.0308 µM) | – | – | – | – |
| O=c1[nH]c(=O)n([C@H]2C[C@H](O)[C@@H](CO)O2)cc1/C=C/Br [BRIVUDINE] | > 400 | 73 (≈ 219 µM) | 22 (≈ 66 µM) | 0.01 (≈ 0.03 µM) | 100 (≈ 300 µM) | 2 (≈ 6 µM) | 20 (≈ 60 µM) | 7 (≈ 21 µM) | 0.01 (≈ 0.03 µM) | 0.31 (≈ 0.931 µM) | 300 (≈ 901 µM) | > 100 | 0.02 (≈ 0.06 µM) | 9.4 (≈ 28.2 µM) | 100 (≈ 300 µM) | 0.0005 (≈ 0.0015 µM) | 10.2 | 39.6 | 8.2 | 33.8 |
| CN1CCOP1(=O)OC[C@H]1O[C@@H](n2cc(/C=C/Br)c(=O)[nH]c2=O)C[C@@H]1O (stereo partly specified) | > 400 | > 100 | 90 (≈ 199 µM) | 0.04 (≈ 0.0885 µM) | > 400 | 10 (≈ 22.1 µM) | 200 (≈ 442 µM) | 20 (≈ 44.2 µM) | 0.07 (≈ 0.155 µM) | 1.3 (≈ 2.87 µM) | > 400 | > 100 | 0.02 (≈ 0.0442 µM) | 48 (≈ 106 µM) | > 400 | 0.0008 (≈ 0.00177 µM) | – | – | – | – |
| CN1CCOP1(=O)OCCOCn1cnc2c(O)nc(N)nc21 (stereo unspecified) | > 400 | > 100 | > 100 | – | – | 0.2 (≈ 0.581 µM) | – | 400 (≈ 1160 µM) | – | – | – | > 100 | 0.2 (≈ 0.581 µM) | > 100 | – | – | – | – | – | – |
